Laboratory results: PubChem BioAssay AID602266 (Broad Institute, 2012)
Records with an inconclusive call do not appear. Activity calls are given as the source filed them.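 Rule for the calls: active = compounds whose fitted half-maximal inhibition dose is at most double their top valid tested dose; inconclusive = flat curve with 30 to 70% inhibition, or poor fit; inactive = the rest.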

Tested on: not listed separately
Experiment: reduction of heat-induced Hsp90aa mRNA, dose response, orthogonal assay for HSF1 inhibitor project, NIH-3T3 cells, RT-qPCR, cherry-pick (AID 602266)
Settings: NIH-3T3 HGL cells, heat shock, Hsp90aa mRNA qPCR; at 26 µM (top of the series)
Summary of the method: (§1)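 Material: NIH-3T3-derived HGL heat shock reporter cells; reagent: heat shock at 42 °C for 90 min; timing: overnight plating, 90-min compound pretreatment, 90-min heat shock, 1-h recovery; detection: DNase cell lysis, reverse transcription, then multiplex TaqMan qPCR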
With `CCOc1ccc(OCc2cccc(C(=O)N/N=C/c3cccnc3)c2)cc1` the activity change, negative = inhibition was 37.3% (inactive). For `O=C(Nc1ccc(F)cc1F)c1cc2nc3c(c(C(F)(F)F)n2n1)CCCC3`, the activity change, negative = inhibition was 2.56% (inactive). In the case of `Cc1c(-c2nc(-c3ccc(C(C)(C)C)cc3)no2)n(C)oc1=O`, the activity change, negative = inhibition is reported as 18.8% (inactive). For `O=[N+]([O-])c1nn(-c2ccc3c(c2)OCCO3)n(O)c1=Nc1ccccc1`, the activity change, negative = inhibition was 29% (inactive). For `CC(C)(C)c1ccc(/C=N/Nc2cccc(C(=O)O)c2)cc1`, the activity change, negative = inhibition was 12.9% (inactive). For `C[C@@H]1C[C@H]2[C@@H]3CCC4=CC(=O)C=C[C@]4(C)[C@@]3(F)[C@@H](O)C[C@]2(C)[C@@]1(O)C(=O)CO`, the activity change, negative = inhibition was 6.93% (inactive). In the case of `Cc1cccc(-n2ncc3c(N(C)C4CCCCC4)ncnc32)c1`, the activity change, negative = inhibition is reported as 27% (inactive). For `CC(=O)[C@@]1(O)C(C)CC2C3C=C(C)C4=Cc5c(cnn5-c5ccccc5)C[C@]4(C)C3C(O)C[C@@]21C` (stereo not given in full), the activity change, negative = inhibition was 97.3% (inactive). With `CN(C(=O)OC(C)(C)C)c1ccc(-c2nc3ccccc3s2)cc1` the activity change, negative = inhibition was 46.6% (inactive). With `C[C@]12C=CC(=O)C=C1CC[C@@H]1[C@@H]2[C@@H](O)C[C@@]2(C)[C@H]1CC[C@]2(O)C(=O)CO` the activity change, negative = inhibition was 4.41% (inactive). In the case of `O=C(CN1C(=O)c2ccccc2S1(=O)=O)c1ccc2c(c1)OCCCO2`, the activity change, negative = inhibition is reported as 13.4% (inactive). With `COC(=O)c1ccccc1NC(=O)c1ccc(-c2ccc(Br)cc2)o1` the activity change, negative = inhibition was 4.07% (inactive). With `Cc1nc(SCC(=O)Nc2nc3ccccc3s2)c(C#N)c(C)c1C` the activity change, negative = inhibition was 7.25% (inactive). With `N#CCCCC#Cc1ccc2c(c1)COc1c3ccccc3nn1-2` the activity change, negative = inhibition was 65.7% (inactive). With `CCS(=O)(=O)N1Cc2ccccc2CC1C(=O)Nc1nc2ccccc2s1` (stereo not given) the activity change, negative = inhibition was 33.2% (inactive). With `CC1CCCN(c2ncnc3c2cnn3-c2ccc(Cl)cc2)C1` (stereo not given) the activity change, negative = inhibition was 28.9% (inactive). In the case of `CC(=O)OCC(=O)[C@@]12OC(C)(C)O[C@@H]1CC1C3C[C@H](F)C4=CC(=O)C=CC4(C)[C@@]3(F)C(O)CC12C` (stereo not given in full), the activity change, negative = inhibition is reported as -1.11% (inactive). In the case of `Cc1ccc(/C=N/Nc2ccc(C(=O)O)cc2)s1`, the activity change, negative = inhibition is reported as 32.5% (inactive). With `CC12CCC(=O)C=C1CCC1C2C(O)CC2(C)C1CCC2(O)C(=O)CO` (stereo not given) the activity change, negative = inhibition was 4.01% (inactive). For `O=c1c2ccccc2sc2ccc(C#CC3(O)CCCCC3)cc12`, the activity change, negative = inhibition was 49.4% (inactive). With `CC1CCN(c2ccc(-c3cccc(NC(=O)C(F)(F)F)c3)nn2)CC1` the activity change, negative = inhibition was 37.6% (inactive). For `CC(C)Sc1nc(SCC(=O)NCc2ccco2)c2c3c(sc2n1)COC(C)(C)C3`, the activity change, negative = inhibition was 52.6% (inactive). For `C(=N\Nc1nc2ccccc2s1)/c1ccccn1`, the activity change, negative = inhibition was 82.6% (inactive). With `CCC(=O)O[C@]1(C(=O)CCl)[C@@H](C)C[C@H]2[C@@H]3CCC4=CC(=O)C=C[C@]4(C)[C@@]3(F)[C@@H](O)C[C@@]21C` the activity change, negative = inhibition was 30.2% (inactive).

Tested on: NIH-3T3 HGL cells, heat shock, Hsp90aa mRNA qPCR
Experiment: as above
Settings: not given
Summary of the method: as §1
Molecule `CC1=C(C(=O)OCc2ccc3c(c2)OCO3)C(c2ccc(F)cc2)NC(=O)N1` (stereo not given) has an AC50 of 1390 nM.
